Source: ChEMBL document CHEMBL4387709, “Discovery of Quinoline Analogues as Potent Antivirals against Enterovirus D68 (EV-D68)” (J Med Chem, 2019)
pEC50: −log10 of the molar value. The source made the active and inactive calls. The rule behind the calls is not given here.

Legend:
enterovirus D68 [1] = test: Antiviral activity against Enterovirus D68 US/KY/14-18953 infected in human RD cells assessed as inhibition of virus-induced cytopathic effect incubated for 5 mins under shaking condition and measured after 3 days by neutral red dye-based photometric method; format: functional, organism-based; conditions: Enterovirus D, US/KY/14-18953, RD
How it was run: (§1)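 RD cells seeded one day ahead to ~90% confluence, PBS (Mg/Ca) wash, infected at ~MOI 0.01 with EV-D68 in DMEM/2% FBS/30 mM MgCl2 at 33 °C, 5% CO2. Compounds and 1% P/S added after 1 h. Plates shaken ~5 min, held 3 days, viable cells stained with neutral red (66 µg/ml), A540 read. EC50 from dose-response fits, triplicates.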

RD [2] = test: Cytotoxicity against human RD cells after 3 days by neutral red dye-based photometric method; format: cell-based; conditions: rd, 72 h
[3] = Selectivity index, ratio of CC50 for human RD cells to EC50 for Enterovirus D68 US/KY/14-18953 infected in human RD cells; format: toxicity, cell-based; conditions: read-out: Ratio CC50/EC50
RD [4] = test: Inhibition of 2C protein in Enterovirus D68 US/KY/14-18953 infected in human RD cells assessed as reduction of VP1 expression at 1 uM measured at 9 hrs post infection by Western blot analysis; format: cell-based
How it was run: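 Equal protein separated and blotted to PVDF. Probed with rabbit anti-VP1 and mouse anti-GAPDH (1:3,000), HRP secondary, chemiluminescent detection. Mean of two independent experiments ± SD.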

RD [5] = test: Inhibition of 2C protein in Enterovirus D68 US/KY/14-18953 infected in human RD cells assessed as reduction of VP1 expression at 1 uM measured at 9 hrs post infection by DAPI-staining based microscopy; format: cell-based
How it was run: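 Fixed at 9 hpi (4% formaldehyde), 0.2% Triton X-100 permeabilized, blocked with 10% bovine serum. Stained with rabbit anti-VP1 plus Alexa-488 secondary, nuclei with 300 nM DAPI. Confocal microscopy.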

Influenza A virus = test: Antiviral activity against Influenza A virus (A/California/07/2009(H1N1)) at 10 uM after 2 days by plaque assay; format: functional, organism-based
enterovirus D68 [6] = test: Antiviral activity against Enterovirus D68 US/IL/14-18956 infected in human RD cells assessed as inhibition of virus-induced cytopathic effect incubated for 5 mins under shaking condition and measured after 3 days by neutral red dye-based photometric method; format: functional, organism-based; conditions: Enterovirus D, US/IL/14-18956, RD; how it was run: as §1
enterovirus D68 [7] = test: Antiviral activity against Enterovirus D68 US/MO/14-18947 infected in human RD cells assessed as inhibition of virus-induced cytopathic effect incubated for 5 mins under shaking condition and measured after 3 days by neutral red dye-based photometric method; format: functional, organism-based; conditions: Enterovirus D, US/MO/14-18947, RD; how it was run: as §1
[8] = Selectivity index, ratio of CC50 for human RD cells to EC50 for Enterovirus D68 US/MO/14-18949 infected in RD human cells; format: toxicity, cell-based; conditions: read-out: Ratio CC50/EC50
enterovirus D68 [9] = test: Antiviral activity against Enterovirus D68 […] infected in human RD cells assessed as inhibition of virus-induced cytopathic effect incubated for 5 mins under shaking condition and measured after 3 days by neutral red dye-based photometric method; format: functional, organism-based; conditions: Enterovirus D; how it was run: as §1
A549 = test: Cytotoxicity against human A549 cells after 3 days by neutral red dye-based photometric method; format: cell-based; conditions: a549, 72 h
How it was run: (§2)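 Uninfected cells run as in the CPE assay (33 °C, 3 days, same media) with compound. Viability by neutral red staining and 540 nm absorbance. CC50 from dose-response curves, triplicate experiments.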

HeLa = test: Cytotoxicity against human HeLa cells after 3 days by neutral red dye-based photometric method; format: cell-based; conditions: 72 h; how it was run: as §2
enterovirus D68 [10] = test: Antiviral activity against Enterovirus D68 US/KY/14-18953 infected in human A172 cells assessed as inhibition of virus-induced cytopathic effect incubated for 5 mins under shaking condition and measured after 3 days by neutral red dye-based photometric method; format: functional, organism-based; conditions: Enterovirus D, US/KY/14-18953, A 172
How it was run: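 A172 cells (DMEM, 10% FBS) grown ~90% confluent, infected with EV-D68 at ~MOI 0.3 in DMEM/2% FBS/30 mM MgCl2 and kept at 33 °C. P/S and compounds added 1 h later. Brief orbital shaking, then 3-day incubation. Neutral red staining with 540 nm absorbance. EC50 from best-fit dose-response curves in triplicate.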

[11] = Selectivity index, ratio of CC50 for human A172 cells to EC50 for Enterovirus D68 US/KY/14-18953 infected in human A172 cells; format: toxicity, cell-based; conditions: read-out: Ratio CC50/EC50
How it was run: (§3)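 A172 cells kept in DMEM with 10% FBS and 1% P/S, grown to about 90% confluency, then infected at MOI about 0.3 in DMEM with 2% FBS and 30 mM MgCl2 at 33 °C. After 1 h, P/S and compounds were added. Viable cells were stained with neutral red after 3 days (A540). CC50 came from the same assay without virus. EC50 and CC50 were fitted from triplicate dose-response data, and SI = CC50/EC50.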

enterovirus D68 [12] = test: Antiviral activity against Enterovirus D68 US/KY/14-18953 infected in human SH-SY5Y cells assessed as inhibition of virus-induced cytopathic effect incubated for 5 mins under shaking condition and measured after 3 days by neutral red dye-based photometric method; format: functional, organism-based; conditions: Enterovirus D, US/KY/14-18953, SH-SY5Y
How it was run: (§4)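 Virus at ~MOI 1 applied to SH-SY5Y cells (50% DMEM/50% F-12, 10% FBS) at ~90% confluence in DMEM/2% FBS/30 mM MgCl2 at 33 °C. Compounds added after 1 h with 1% P/S, shaken ~5 min, incubated 3 days. Viability read by neutral red uptake (A540). EC50 fitted from dose-response, triplicate.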

SH-SY5Y = test: Cytotoxicity against human SH-SY5Y cells after 3 days by neutral red dye-based photometric method; format: cell-based; conditions: 72 h; how it was run: as §2
[13] = Selectivity index, ratio of CC50 for human A172 cells to EC50 for Enterovirus D68 US/MO/14-18947 infected in human A172 cells; format: toxicity, cell-based; conditions: read-out: Ratio CC50/EC50; how it was run: as §3
enterovirus D68 [14] = test: Antiviral activity against Enterovirus D68 US/MO/14-18947 infected in human SH-SY5Y cells assessed as inhibition of virus-induced cytopathic effect incubated for 5 mins under shaking condition and measured after 3 days by neutral red dye-based photometric method; format: functional, organism-based; conditions: Enterovirus D, US/MO/14-18947, SH-SY5Y; how it was run: as §4
[15] = Selectivity index, ratio of CC50 for human SH-SY5Y cells to EC50 for Enterovirus D68 US/MO/14-18947 infected in human SH-SY5Y cells; format: toxicity, cell-based; conditions: read-out: Ratio CC50/EC50
How it was run: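 SH-SY5Y cells grown in 50% DMEM/50% F-12 with 10% FBS and 1% P/S to about 90% confluency, then infected at MOI about 1 in DMEM with 2% FBS and 30 mM MgCl2 at 33 °C. Compounds were added after 1 h. Neutral red staining was read at 540 nm after 3 days. CC50 came from uninfected cells under the same conditions. Values were triplicate dose-response fits, and SI = CC50/EC50.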

SMILES: O=C(NCCN1CCCC1)c1cc(-c2cccs2)nc2ccccc12
- pEC50 (enterovirus D68 [1]): 7.22
- CC50 (RD [2]): 40000 nM
- selectivity ratio [3]: 667
- inhibition (RD [4]): Active
- inhibition (RD [5]): Active
- Activity (Influenza A virus): inactive
- pEC50 (enterovirus D68 [6]): 7.30
- pEC50 (enterovirus D68 [7]): 7.22
- selectivity ratio [8]: 800
- pEC50 (enterovirus D68 [9]): 7.15
- CC50 (A549): 83200 nM
- CC50 (HeLa): 41700 nM
- pEC50 (enterovirus D68 [10]): 7.30
- selectivity ratio [11]: 1310
- pEC50 (enterovirus D68 [12]): 7.00
- CC50 (SH-SY5Y): 93300 nM
- selectivity ratio [13]: 327
- pEC50 (enterovirus D68 [14]): 7.70
- selectivity ratio [15]: 4660
